The target of data set [1] is DNA topoisomerase 2-alpha (Homo sapiens) (UniProt P11388). In words: Inhibition of human DNA topoisomerase-2alpha mediated decatenation using kinetoplast DNA as substrate at 5 to 50 uM incubated for 2 to 18 hrs. In a few lines: (§1)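 Human topoisomerase IIα decatenation of kinetoplast DNA, run with a commercial kit. Substrate DNA incubated with compound at 37 °C for 2 and 18 h.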

The nature of data set [2]: Permeability across PVDF membrane in PBS buffer of pH 7.4 at 500 uM incubated for 1 hr by UPLC-MS based PAMPA assay. The class given is ADME. The note with it: pH 7.4, 1 h. Put shortly: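 Donor: 500 μM compound in PBS pH 7.4, made from 10 mM DMSO stock. Acceptor: PBS with 5% DMSO. Filter coated with 1% L-α-phosphatidylcholine in n-dodecane. 1 h at room temperature. Initial, donor and acceptor samples quantified by UPLC-MS (C18, 0.1% formic acid water/acetonitrile gradient) against 20 μM caffeine internal standard. Membrane fraction taken by difference. Unreacted and reacted species summed.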

Data set [3] in a line: Stability in pH 7.4 PBS buffer incubated for 1 hr by UPLC-MS analysis. The class given is physicochemical. Conditions: pH 7.4, 1 h.
The next data set concerns BXPC-3. Nature of the data set: Cytotoxicity against human BxPC3 cells assessed as reduction in cell viability incubated for 72 hrs by MTT assay. The class given is functional, cell-based. Conditions: BXPC-3, 72 h. In a few lines:
(§2)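 Cell lines kept in log phase at 37 °C, 5% CO2 in RPMI-1640 with 10% fetal calf serum, penicillin 50 units/mL, streptomycin 50 μg/mL, 2 mM L-glutamine. Compounds dissolved in DMSO and added to medium at 0.5% final solvent. Treatment 72 h. Viability read by MTT. IC50 calculated.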

Data set [4] relates to DNA. In words: Induction of Escherichia coli pBR322 DNA cleavage in BPE buffer at 5 to 50 uM incubated for 2 hrs by electrophoresis method. The class given is nucleic-acid assay. Put shortly:
(§3)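 Supercoiled pBR322 plasmid (120 ng) incubated with compound at 5 and 50 μM in BPE buffer, 37 °C. Dilutions freshly made in water from 10 mM DMSO stock and added to DNA immediately. Supercoiled, open circular and linear forms resolved on 1% agarose in TAE and stained with GelRed.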

Data set [5] concerns DNA. In words: Induction of Escherichia coli pBR322 DNA cleavage in BPE buffer at 5 to 50 uM incubated for 18 hrs by electrophoresis method. The class given is nucleic-acid assay. Put shortly: as §3
The next data set relates to 2008. In words: Cytotoxicity against human 2008 cells assessed as reduction in cell viability incubated for 72 hrs by MTT assay. In kind it is functional, cell-based. The note with it: Homo sapiens, 2008, 72 h. In a few lines: as §2
The test system of another data set is HCT-15. Nature of the data set: Cytotoxicity against human HCT15 cells assessed as reduction in cell viability incubated for 72 hrs by MTT assay. Conditions: HCT-15, 72 h. The class given is functional, cell-based. In a few lines: as §2
In general terms: Formazan colour is commonly taken as a measure of viable cells.

The target of data set [6] is DNA topoisomerase 2-alpha (Homo sapiens) (UniProt P11388). In words: Inhibition of human DNA topoisomerase-2alpha mediated decatenation using kinetoplast DNA as substrate at 50 uM incubated for 18 hrs. Put shortly: as §1
Data set [7] can be described thus: Induction of dsDNA (unknown origin) alkylation in BPE buffer at 50 uM incubated for 2 hrs by ESI-MS analysis. Put shortly: (§4)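 Duplex oligodeoxynucleotide at 2 μM final, incubated with compound at 50 μM final in BPE buffer, 37 °C. Compound diluted in water from 10 mM DMSO stock just before use. Analysed by direct-infusion ESI-MS on an Orbitrap in 150 mM ammonium acetate. Adducts and abasic species assigned by mass, 6− charge state.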

Data set [8] is described as follows: Induction of dsDNA (unknown origin) alkylation in BPE buffer at 50 uM incubated for 18 hrs by ESI-MS analysis. In a few lines: as §4

A word on the IC50: it is the point on the concentration scale where inhibition reaches its midpoint.

Calls of active or inactive are those of the source. No cut-off for these calls is given here.

Chain of DNA topoisomerase 2-alpha (Homo sapiens) (P11388 whole entry, the tested form may be a part): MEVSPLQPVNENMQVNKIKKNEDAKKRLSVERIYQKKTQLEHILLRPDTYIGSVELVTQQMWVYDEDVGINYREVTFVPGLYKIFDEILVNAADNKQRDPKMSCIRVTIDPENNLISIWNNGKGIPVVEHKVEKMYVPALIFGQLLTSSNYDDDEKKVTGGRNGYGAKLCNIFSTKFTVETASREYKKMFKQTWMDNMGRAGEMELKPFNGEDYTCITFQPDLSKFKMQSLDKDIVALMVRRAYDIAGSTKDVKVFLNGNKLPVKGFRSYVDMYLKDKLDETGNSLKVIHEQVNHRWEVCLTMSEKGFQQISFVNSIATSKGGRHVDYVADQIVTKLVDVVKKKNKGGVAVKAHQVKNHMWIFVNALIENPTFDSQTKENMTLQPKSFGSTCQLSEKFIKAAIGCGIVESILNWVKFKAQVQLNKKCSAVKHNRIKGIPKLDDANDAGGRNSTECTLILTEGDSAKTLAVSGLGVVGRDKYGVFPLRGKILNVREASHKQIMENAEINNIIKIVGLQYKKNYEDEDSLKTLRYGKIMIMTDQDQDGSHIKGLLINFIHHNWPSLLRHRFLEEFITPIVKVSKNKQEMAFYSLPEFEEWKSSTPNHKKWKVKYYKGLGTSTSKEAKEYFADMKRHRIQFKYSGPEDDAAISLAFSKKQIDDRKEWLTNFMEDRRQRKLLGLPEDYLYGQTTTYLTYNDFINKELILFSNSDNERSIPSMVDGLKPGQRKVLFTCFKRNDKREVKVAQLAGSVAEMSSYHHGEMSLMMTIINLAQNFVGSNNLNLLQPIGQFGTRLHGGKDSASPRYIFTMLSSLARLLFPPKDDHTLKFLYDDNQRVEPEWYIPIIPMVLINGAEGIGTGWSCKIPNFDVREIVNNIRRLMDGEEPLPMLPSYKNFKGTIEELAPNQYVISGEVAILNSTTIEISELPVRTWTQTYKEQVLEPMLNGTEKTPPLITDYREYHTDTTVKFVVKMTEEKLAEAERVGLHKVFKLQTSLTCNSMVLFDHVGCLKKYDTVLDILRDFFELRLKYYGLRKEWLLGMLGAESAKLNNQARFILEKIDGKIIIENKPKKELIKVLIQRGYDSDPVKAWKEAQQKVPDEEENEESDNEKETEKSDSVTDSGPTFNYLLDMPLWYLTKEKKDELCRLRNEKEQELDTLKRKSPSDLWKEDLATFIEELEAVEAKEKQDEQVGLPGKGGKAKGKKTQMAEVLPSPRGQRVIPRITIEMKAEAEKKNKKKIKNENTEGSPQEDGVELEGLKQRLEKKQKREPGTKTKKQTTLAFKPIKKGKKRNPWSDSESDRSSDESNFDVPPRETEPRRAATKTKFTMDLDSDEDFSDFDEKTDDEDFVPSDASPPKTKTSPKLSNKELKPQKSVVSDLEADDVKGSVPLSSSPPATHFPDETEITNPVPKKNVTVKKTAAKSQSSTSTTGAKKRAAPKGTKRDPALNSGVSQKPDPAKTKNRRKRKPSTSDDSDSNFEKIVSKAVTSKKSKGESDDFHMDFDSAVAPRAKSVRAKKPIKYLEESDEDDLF

For the compound `CCCCN1CCC[C@@H](Cl)C1`, the inhibition entry in data set [1] is “inactive”. Moreover, the permeability entry in data set [2] is “Permeable”. The Stability entry in [3] is “Stable”. Moreover, the figures for the IC50 with BXPC-3, in the data set on 2008 and with HCT-15 were 274 nM, 4600 nM and 5640 nM, respectively. For the same compound, the result with DNA [4] was inactive. Moreover, the outcome with DNA [5] was Active.

On to `CCCCN1CC(Cl)CC(C)(C)C1` (racemic), for which the inhibition entry in data set [6] is “Active”. Further, the permeability result in data set [2] is recorded as “Impermeable”. Also, the result (in data set [7]; in data set [8]; in the data set with DNA [5]) was Active. Also, in data set [3], the Stability result is “Stable”. In addition, the half-maximal inhibitory concentration (IC50) stood at 24 nM with BXPC-3, 174 nM in the data set on 2008 and 254 nM in the data set on HCT-15. The outcome in the data set on DNA [4] was inactive.

`CC1(C)CC(Cl)CN(Cc2ccccc2)C1` (racemic): the inhibition result in [6] is “Active”. Besides, the permeability entry in data set [2] is listed as “Impermeable”. In data set [3], the Stability result was “Stable”. Moreover, the concentration for half-maximal inhibition (IC50) in the data set with BXPC-3 was 6 nM; in the data set with 2008 it was 107 nM; with HCT-15, 300 nM. Besides, the result in the data set on DNA [4] was inactive. Moreover, in the data set with DNA [5], the result was Active.

For `O=C(O)CCCc1ccc(N(CCCl)CCCl)cc1` [CHLORAMBUCIL], the IC50 was found to be 75300 nM in the data set with BXPC-3, 12500 nM with 2008 and 49700 nM in the data set with HCT-15. The result with DNA [4] was inactive. Further, the result with DNA [5] was Active.

With `CCCCN1CCC[C@H](Cl)C1`, in [1], the inhibition result is “inactive”. Also, the permeability entry in [2] is given as “Permeable”. Also, in [3], the Stability entry is “Stable”. Also, the values for the IC50 with BXPC-3, in the data set on 2008 and in the data set on HCT-15 were 7 nM, 102 nM and 181 nM, respectively. The outcome with DNA [4] was inactive. The outcome in the data set with DNA [5] was Active.

With `CCCCN1CCCC(Cl)C1` (racemic), the result (in [7]; with DNA [4]) was inactive. Besides, in data set [3], the Stability entry was “Stable”. In addition, the IC50 in the data set with BXPC-3 amounted to 57 nM; in the data set on 2008 it was 329 nM; with HCT-15 it was 474 nM. In addition, the result (in data set [8]; in the data set with DNA [5]) was Active.

The record behind these values is ChEMBL document CHEMBL4433218, “Behind the Mirror: Chirality Tunes the Reactivity and Cytotoxicity of Chloropiperidines as Potential Anticancer Agents” (ACS Med Chem Lett, 2019).
